Consider three compounds from ChEMBL document CHEMBL1133773, “Characterization of a novel analogue of 1alpha,25(OH)(2)-vitamin D(3) with two side chains: interaction with its nuclear receptor and cellular actions” (2000).

The structures appear in SMILES notation. Activity calls are given as the source filed them.

Assay [1] has as its system LNCaP. Kind of assay: Inhibition of colony formation assays on LNCaP cells. It counts as functional. The note with it: Homo sapiens, read-out: ED50 (the source's name). The essentials: (§1)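 Soft agar clonal assay in six-well dishes with two layers: compound mixed into the 0.5% agar under layer, cells (1 × 10³/plate) in the 0.3% agar upper layer. Incubated 12 days at 37 °C in humidified 5% CO2. Colonies expressed as percent of untreated control plates. Triplicate plates per point, each experiment done at least three times; ED50 taken from dose-response curves.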

Assay [2] deals with T1, Vitamin D-binding protein (Homo sapiens) (UniProt P02774).
T1 sequence (whole entry): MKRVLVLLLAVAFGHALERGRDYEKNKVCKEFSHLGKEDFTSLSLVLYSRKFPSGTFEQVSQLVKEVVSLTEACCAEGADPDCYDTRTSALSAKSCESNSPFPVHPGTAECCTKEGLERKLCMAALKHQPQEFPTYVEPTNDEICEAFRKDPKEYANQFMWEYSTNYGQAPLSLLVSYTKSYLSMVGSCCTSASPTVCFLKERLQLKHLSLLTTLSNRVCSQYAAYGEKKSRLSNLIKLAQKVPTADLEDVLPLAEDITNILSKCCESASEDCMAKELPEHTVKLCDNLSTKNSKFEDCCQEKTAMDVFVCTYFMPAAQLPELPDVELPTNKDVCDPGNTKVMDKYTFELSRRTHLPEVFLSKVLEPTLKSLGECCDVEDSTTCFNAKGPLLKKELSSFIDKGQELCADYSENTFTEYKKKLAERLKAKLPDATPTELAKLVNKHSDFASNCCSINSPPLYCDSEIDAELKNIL
Kind of assay: Percentage binding to Human Vitamin D binding protein, relative competitive index (RCI). An outline of the steps:
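Steroid competition assay with human DBP: increasing unlabeled ligand or 125D standard incubated 4 h at 4 °C with a fixed concentration of [³H]125D. Bound and free ligand separated by charcoal-dextran. RCI calculated relative to 125D, which is set at 100%.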

For assay [3], the target named is T2, Vitamin D3 receptor (Gallus gallus) (UniProt O42392).
T2 sequence (whole entry): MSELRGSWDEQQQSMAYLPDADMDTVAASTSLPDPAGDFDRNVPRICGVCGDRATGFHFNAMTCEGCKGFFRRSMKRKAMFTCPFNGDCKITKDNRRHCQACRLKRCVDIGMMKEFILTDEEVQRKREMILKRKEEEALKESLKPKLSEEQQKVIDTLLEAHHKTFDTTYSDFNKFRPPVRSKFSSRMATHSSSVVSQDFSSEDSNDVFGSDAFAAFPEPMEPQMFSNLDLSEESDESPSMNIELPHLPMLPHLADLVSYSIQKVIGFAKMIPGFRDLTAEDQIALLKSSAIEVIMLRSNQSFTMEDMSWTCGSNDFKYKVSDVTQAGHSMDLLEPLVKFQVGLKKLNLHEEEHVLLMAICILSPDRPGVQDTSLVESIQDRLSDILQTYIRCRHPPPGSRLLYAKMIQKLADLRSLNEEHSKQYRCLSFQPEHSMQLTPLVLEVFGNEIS
The assay is described as follows: Percentage binding to chick intestinal vitamin D3 receptor, relative competitive index (RCI). An outline of the steps:
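Competition binding to chick intestinal VDR: rising concentrations of competitor or unlabeled 125D incubated 4 h at 4 °C with a defined amount of [³H]125D. Bound ligand separated from free by hydroxyapatite. RCI computed with 125D defined as 100%.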

A short description of assay [4]: Effective dose for transcriptional activation in ROS 17/2.8 osteosarcoma cells. The assay is classed as functional. The conditions noted are these: Rattus norvegicus; read-out: ED50 (the source's name).
The nature of assay [5]: Effective dose for Protease sensitivity. The assay is classed as functional. An outline of the steps: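 In vitro translated VDR labeled with [³⁵S]methionine, incubated 20 min at room temperature with ligand (10^-7–10^-11 M), then trypsin digestion 20 min; products resolved on 14% SDS-PAGE and autoradiographed. ED50 is the ligand concentration giving 50% of the maximal level of the major trypsin-resistant fragment. Trypsin level is given as both 15 and 20 µg/mL in the text.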

Another assay concerns HL-60. The assay is described as follows: Inhibition of colony formation assays on HL-60 cells. The assay is classed as functional. The note with it: Homo sapiens, read-out: ED50 (the source's name).
For the next assay, the system named is MCF7. The assay is described as follows: Inhibition of colony formation assays on MCF-7 cells. The assay is classed as functional. The conditions noted are these: Homo sapiens, read-out: ED50 (the source's name). An outline of the steps: as §1
Assay [6] has as its system LNCaP. Kind of assay: Inhibition of colony formation assays on LNCaP cells; (NR: not reached at <= 10e -6M). It counts as functional, cell-based. The conditions noted are these: Homo sapiens. The essentials: as §1

On to `C=C1/C(=C\C=C2/CCC[C@]3(C)[C@@H](C(CCCC(C)(C)O)CCCC(C)(C)O)CC[C@@H]23)C[C@@H](O)C[C@@H]1O`, for which the EC50 in the assay with LNCaP [1] stood at 82 nM; in assay [4], 1 nM; in the assay with HL-60, 0.34 nM; in the assay on MCF7, 1.2 nM. The values for the RCI in assay [2] and in assay [3] were 2.5% and 38%, respectively. In assay [5], this compound yielded an ED50 of 180 nM.

Consider `C=C1/C(=C\C=C2/CCC[C@]3(C)[C@@H]([C@@H](C)CCCC(C)(C)O)CC[C@@H]23)C[C@@H](O)C[C@@H]1O`, for which the RCI stood at 2.6% in assay [2] and 147% in assay [3]. Also, the ED50 in assay [5] stood at 0.13 nM.

With `C=C1/C(=C\C=C2/CCC[C@]3(C)[C@@H]([C@H](C)CCCC(C)(C)O)CC[C@@H]23)C[C@@H](O)C[C@@H]1O`, the RCI in assay [2] amounted to 100%. The ED50 result in the assay on LNCaP [6] was “inactive”. The same compound gave an ED50 in assay [5] of 5.9 nM.
